The source of these data is article PMC7993229 (Oncoimmunology, 2021).

The conditions of data set [1]: first-in-human clinical study; cited from earlier work.
Data set [2] has as its system EMT6 tumors. As to the kind of experiment: EMT6 syngeneic tumor model efficacy study. Type of data set: in vivo, BALB/c mouse. Particulars: MF-766 30 mpk. The gist of the method: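 EMT6 cells (0.5 × 10^6) were implanted s.c. in the right flank of female BALB/cAnN mice aged 6–8 weeks. Treatment started at a mean tumor volume of 100 mm3 (75–125). Test compound 30 mg/kg in 10% Tween 80 was dosed orally QDx28; anti-PD-1 10 mg/kg i.p. Q4Dx4. Tumor volume = 0.5 × L × W². Relative tumor volume and TGI (%) were derived vs control; n = 9–12; one-way ANOVA vs vehicle/isotype.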

For data set [3] the following is noted: rat AIA model; cited from earlier work.
The next data set has as its system Human NK cells. As to the kind of experiment: Natural killer cell activation. In kind it is cell-based.
For the next data set, the system named is THP-1 cells. As to the kind of experiment: THP-1 LPS-stimulated TNF-α assay. Particulars: 1 h pretreatment, 1 μg/mL LPS + PGE2. Type of data set: cell-based, human. The gist of the method:
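THP-1 monocytes were preincubated 1 h with graded test compound concentrations. They were then stimulated with 1 μg/mL LPS, with or without 0.33 μM PGE2, for 18 h. Cells were centrifuged and TNF-α in the supernatant was quantified by Meso Scale Discovery.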

The subject of data set [4] is bone marrow-derived dendritic cells (BMDCs). As to the kind of experiment: Dendritic cell activation. In kind it is cell-based, C57/BL6 mice. Particulars: mouse BMDCs. An outline of the steps:
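Bone marrow flushed from C57BL/6 femurs was cultured 6 days in RPMI with 20 ng/mL mouse GM-CSF and 20 ng/mL mouse IL-4 to give immature DCs. Cells were pretreated 1 h with test compound, then given 1 μg/mL LPS ± 0.037 μM PGE2 for 18 h. Supernatant TNF-α was read with a Meso Scale Discovery mouse panel.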

For data set [5], the system named is human primary tumor histoculture. As to the kind of experiment: Human tumor histoculture. Particulars: histoculture system. Type of data set: cell-based. An outline of the steps: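 Tumor tissue was trimmed of fat, cut into ~400 µm slices and cultured at the air–liquid interface (37°C, 5% CO2) in DMEM with 10% FBS and penicillin/streptomycin. Slices were stimulated with 50 ng/mL anti-human CD3 plus test compound or DMSO for 48 h. IFN-γ, IL-2 and TNF-α were measured by Meso Scale Discovery and expressed as fold change vs DMSO (mean ± S.E.M, n = 8).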

In a further data set the test system is human CD8+ T cells. As to the kind of experiment: MF-766 and pembrolizumab combination in human CD8+ T cells. Particulars: for CD8+ T cell viability: Fig S2B. In kind it is cell-based. An outline of the steps: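 CD8+ T cells were purified from frozen healthy-donor PBMCs and seeded at 1 × 10^5 cells/well in RPMI-1640 with 10% heat-inactivated FBS and 2 mM L-glutamine. Test compound was titrated from 3 µM in 3-fold steps ± PGE2 (10 nM), with pembrolizumab or human IgG4 isotype at 20 µg/mL. Cells were activated with anti-CD3/CD28 beads plus 100 U/mL IL-2 for 24 h at 37°C; IFN-γ was read by Meso Scale Discovery.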

Data set [6] has as its system CT26 tumors. As to the kind of experiment: CT26 syngeneic tumor model efficacy study. In kind it is in vivo, BALB/c mouse. An outline of the steps: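 Female BALB/cAnN mice (6–8 weeks) received 0.5 × 10^6 CT26 cells s.c. in the lower right flank. Dosing began at a mean tumor volume of 100 mm3 (75–125). Test compound 30 mg/kg (10% Tween 80) or vehicle was given orally QDx21; anti-PD-1 or isotype was given 10 mg/kg i.p. Q4Dx4. Volume = 0.5 × L × W², followed 60 days. RTV and TGI (%) were calculated; n = 9–12; one-way ANOVA vs vehicle/isotype.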

A further data set deals with CRC patient blood. As to the kind of experiment: Ex vivo whole blood LPS-stimulated TNF-α assay. Type of data set: cell-based, human. The settings on record: 1 μg/mL LPS + PGE2. An outline of the steps:
(§1)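 Blood was collected in sodium heparin. Healthy-donor blood was used fresh on assay day; CRC patient blood was drawn 1 day before and shipped overnight. Samples were pretreated 1 h with test compound, then stimulated with 1 μg/mL LPS (final) ± 0.037 μM PGE2 for 18 h. After centrifugation, TNF-α in the supernatant was measured by Meso Scale Discovery.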

Data set [7] in a line: Pharmacokinetic parameters of MF-766 in mice. Particulars: female, C57/B6, mouse, in vivo, po.
In data set [8] the test system is healthy human whole blood. As to the kind of experiment: Ex vivo whole blood LPS-stimulated TNF-α assay. In kind it is cell-based. Particulars: 1 μg/mL LPS + PGE2. The gist of the method: as §1
In data set [9] the test system is PGE2-induced MDSCs / autologous CD8+ T cells. As to the kind of experiment: Suppressive myeloid cell and T-cell co-culture assay. In kind it is cell-based, human. Particulars: 1:4 ratio, anti-CD3/CD28 beads, vs DMSO control; MF-766 10, 1, 0.1, 0.01 μM.
In data set [10] the test system is CT26 tumors. As to the kind of experiment: Flow cytometry of immune infiltrates in CT26 tumors. Type of data set: in vivo, mouse. An outline of the steps: (§2)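 Mice bearing 100 mm3 tumors were dosed as in the efficacy schedule, and tumors were harvested on day 8. Tumors were weighed, enzymatically dissociated and filtered (70 µm). Then 2–3 million cells were stained with fixable viability dye, Fc-blocked 10 min on ice and surface-stained 30 min on ice. Populations were gated within viable CD45+ singlets (NK CD3−CD335+CD49b+; gMDSC CD11b+Ly6G+; macrophages; DCs) and reported as % CD45+ and cells/mg tumor; n = 9–10.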

For data set [11], the system named is human monocyte-derived DCs. As to the kind of experiment: Dendritic cell activation. In kind it is cell-based. The gist of the method: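 Commercially sourced human dendritic cells were pretreated 1 h with test compound. They were then stimulated with 1 μg/mL LPS with or without 0.037 μM PGE2 for 18 h. TNF-α in the medium was quantified with a Meso Scale Discovery human pro-inflammatory panel.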

In data set [12] the test system is EMT6 tumors. As to the kind of experiment: Flow cytometry of immune infiltrates in EMT6 tumors. The settings on record: EMT6, single-agent treatment. Type of data set: in vivo, mouse. The gist of the method: as §2
In a further data set the test system is primary tumor digests. As to the kind of experiment: Anti-CD3-stimulated primary tumor digest culture. In kind it is cell-based, human. Particulars: without PGE2 spike. An outline of the steps:
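Cells were plated at 0.1 × 10^6/well, from four donors, and cultured 48 h. IFN-γ and TNF-α in supernatants were read on a Meso Scale Discovery platform; technical-replicate means were taken per donor.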

Turning to `C[C@H](NC(=O)c1c(C(F)F)nn(C)c1Oc1cccc(C(F)(F)F)c1)c1ccc(C(=O)O)cc1` [E-7046], in data set [1], the tolerability result was “well tolerated”.
With `O=C(O)c1ccc(C2(NC(=O)c3cccc4ccn(Cc5ccc(C(F)(F)F)cc5)c34)CC2)cc1` [MF-766, 4-[1-[([1-[4-(trifluoromethyl)benzyl]-1H-indol-7-yl]carbonyl)amino]cyclopropyl]be nzoic acid], the single-agent activity entry with EMT6 tumors [2] is “did not show single-agent activity”. In addition, in [3], the “potency compared to other COX-2 inhibitors, including celecoxib and MF-tricyclic” value is listed as “greater than 200 fold”. Besides, the “reversal of PGE2-suppressed IFN-γ secretion” value in the data set with Human NK cells (1 h pretreatment, 50 ng/mL IL-2 ± PGE2 overnight) is recorded as “reversed by pretreatment with MF-766 in a dose-dependent manner”. The NK cell viability entry with Human NK cells (conditions of Figure 2b (Fig S2A)) was “not affected”. The “reversal of PGE2-decreased LPS-stimulated TNF-α production” value in the data set with THP-1 cells is listed as “fully reversed”. The “restoration of PGE2-suppressed TNF-α production” value in [4] (1 μg/mL LPS + PGE2) was “fully restored”; with CRC patient blood it was “partially restored”; in data set [11] (1 μg/mL LPS + PGE2), “fully restored”. Also, the “anti-CD3–stimulated IFN-γ, IL-2, and TNF-α secretion” value in data set [5] is on record as “increase”. Besides, the “CD8+ T cell viability” value in the data set with human CD8+ T cells is “Neither PGE2 nor MF-766 addition affected”. In addition, the “reversal of PGE2-mediated inhibition of IFN-γ production” value with human CD8+ T cells (PGE2 10 nM, anti-CD3/CD28 beads, 24 hours, MF-766 alone) was “reversed PGE2-mediated inhibition of IFN-γ production”. Further, the “tumor progression on monotherapy” value in the data set on CT26 tumors [6] (MF-766 30 mpk monotherapy) is “all tumors progressed”. This compound also gave a tumor volume reduction in the data set with CT26 tumors [6] (compared to vehicle/isotype treated group, MF-766 30 mpk, muDX400 10 mpk) of 49%. The AUC(0-t) turned out to be 57.5 ± 10.8 µM·h in [7] (30 mg/kg) and 255 ± 97.3 µM·h in data set [7] (100 mg/kg). Further, the Cmax came out at 15 ± 4.37 µM in [7] (30 mg/kg) and 24.1 ± 6.01 µM in data set [7] (100 mg/kg). Besides, the Tmax in [7] (30 mg/kg) and in [7] (100 mg/kg) was 30 min each time. The “reversal of PGE2 suppression of LPS-stimulated TNF-α production” value in data set [8] is recorded as “partially reversed”. The “reversal of MDSC/PGE2 suppression of IFN-γ release from CD8+ T cells” value in data set [9] is given as “reversed by MF-766 in a dose-dependent manner”. For the same compound, the “MHCII high/low macrophage ratio” value in the data set on CT26 tumors [10] (CT26) is “increased”. Moreover, the “NK cells, percentage in CD45+ fraction and absolute number per mg tumor” value with CT26 tumors [10] (CT26, D8) is listed as “significantly enriched”. In the data set with CT26 tumors [10] (CT26, D8, primarily CD8+ T cells, not CD4+), the “CD3+ T cells, frequency of CD45+ cells and absolute numbers in the tumor” value is “significant enrichment”. The “absolute numbers of tumor-infiltrating CD45+ leukocytes per mg tumor” value in the data set with CT26 tumors [10] (CT26, D8 post-therapy) is given as “significantly increased”. The “CD8+ DCs” value in the data set with CT26 tumors [10] (CT26, single-agent treatment) was “remarkable increase”. Further, the CT26 tumor weight entry in the data set on CT26 tumors [10] (day 8, difference did not reach statistical significance) is recorded as “trend toward reduction in size”. For the same compound, the “CD8+ or NK cell infiltration into tumors” value in the data set with EMT6 tumors [12] is given as “did not significantly increase”. In addition, the “percentage of gMDSCs” value in the data set on EMT6 tumors [12] (absolute numbers per mg not significant) is “significantly decreased”.
Consider `CCCCC[C@H](O)/C=C/[C@H]1[C@H](O)CC(=O)[C@@H]1C/C=C\CCCC(=O)O` [PGE2, Prostaglandin E2, reference compound], for which the “suppression of TNF-α production” value in [4] (compared to LPS alone) and in [11] (compared to LPS alone) was ~ 30% each time. The “CD8+ T cell viability” value with human CD8+ T cells is “Neither PGE2 nor MF-766 addition affected”.
For the compound “pembrolizumab: humanized monoclonal immunoglobulin (Ig)G4 antibody against PD-1”, in the data set on primary tumor digests, the “IFN-γ and TNF-α secretion” value is given as “enhanced”.
